These results are taken from PubChem BioAssay AID624038 (The Scripps Research Institute Molecular Screening Center, 2012).

Out of some 360,000 compounds screened, about 1,100 (0.31%) were called active. Only a selection was taken, and actives are over-represented in it overall. Values without a mark were called inactive.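 Rule for the calls: active = activation above the run cutoff, the mean activation of all test compounds plus 3 SD (cut at about 18% in these data); inactive = the rest.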

Chain of Muscarinic acetylcholine receptor M5 (Homo sapiens) (P08912 whole entry, looked up): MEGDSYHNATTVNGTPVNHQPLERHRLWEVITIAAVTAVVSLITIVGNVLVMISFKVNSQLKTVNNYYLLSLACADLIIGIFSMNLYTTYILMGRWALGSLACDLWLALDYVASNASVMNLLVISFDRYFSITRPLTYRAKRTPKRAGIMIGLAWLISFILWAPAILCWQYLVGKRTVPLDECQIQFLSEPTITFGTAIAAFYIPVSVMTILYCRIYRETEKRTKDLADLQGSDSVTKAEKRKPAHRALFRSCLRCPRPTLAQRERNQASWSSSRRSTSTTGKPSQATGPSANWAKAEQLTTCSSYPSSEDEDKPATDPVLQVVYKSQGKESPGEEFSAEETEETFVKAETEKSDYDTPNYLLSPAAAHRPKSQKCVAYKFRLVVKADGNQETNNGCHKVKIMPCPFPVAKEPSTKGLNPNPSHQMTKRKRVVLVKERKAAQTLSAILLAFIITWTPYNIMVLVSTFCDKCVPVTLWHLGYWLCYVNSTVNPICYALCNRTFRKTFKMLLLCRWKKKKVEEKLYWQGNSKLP

The assay addresses Muscarinic acetylcholine receptor M5 (Homo sapiens) (UniProt P08912). In words: CHRM5 PAMs potentiating acetylcholine calcium signal – CHO-K1 cells, Fluo-8 calcium fluorescence, primary screen (AID 624038). The following applies: CHO-K1 hM5, Fluo-8 calcium, ACh EC20 PAM; at 3 µM; active compounds read high; 0% = ACh EC20, 100% = ACh EC100. The method, boiled down: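 Assay system: CHO-K1 hM5 cells / Incubation: Fluo-8 loading 80 min at 37 °C plus 30 min room temperature / Technique: Fluo-8 calcium dye fluorescence, kinetic read / Repeats: single replicate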
For the molecule `CCCCn1nc(C(=O)OCC(=O)Nc2sccc2C(N)=O)c2ccccc2c1=O`, the activation is -5.8%.
Under `CSCC(=O)N1CCCC(C(=O)c2cc(F)ccc2F)C1` (stereo unspecified) stands -4.39%; under `CC(NC(=O)c1cc2cc(Cl)ccc2oc1=N)c1ccccc1` (stereo unspecified), 35.2% (active).
Regarding `CCOC(=O)C1CCCN(C(=O)c2ccc(C)c(F)c2)CC1` (stereo unspecified), the activation is 0.17%.
The same measure for `CC(=O)N1CC[n+]2c(-c3ccc([N+](=O)[O-])cc3)csc21`: 20% (active); for `CC(=O)NC(c1ccccc1)c1nc(-c2cccc(C(C)C)c2)cs1` (stereo unspecified): -1.15%.
Take `CCNC(=O)CC1C(=O)N(c2ccc(F)cc2)C(=O)N1Cc1cccs1` (stereo unspecified): the activation was -0.18%.
Under `COCCNC(=O)c1onc(CSc2cccc(C)c2)c1C(=O)O` stands -3.85%; under `CCOc1ccc(S(=O)(=O)N2CCCC(C(=O)N3CCC(C(N)=O)CC3)C2)cc1Cl` (stereo unspecified), 5.31%; under `COC(c1ccccc1)c1nnc(CCC(=O)N2CCN(CCOc3ccccc3)CC2)o1` (stereo unspecified), 20% (active).
The same measure for `C[C@@H]1CC[C@]2(O[C@@H](CCO)C[C@H](O)[C@H]2O)O1`: 3.31%.
Turning to `COc1ccc(OC)c(S(=O)(=O)Nc2c(C)nn(C)c2C)c1`, the activation was 18.8% (active).
Under `CN(C(=O)COC(=O)c1cc(-c2ccco2)nc2ccccc12)C1CCS(=O)(=O)C1` (stereo unspecified) stands 2.3%; under `CC1(C)CC(=O)C(C=NCCN2CCN(C(=S)Nc3cccc(Cl)c3)CC2)=C(O)C1`, 0.98%.
As for `O=C(NC(=S)N1CCCCC1c1cccnc1)c1ccccc1` (stereo unspecified), the activation is 5.16%.
The same measure for `COc1ccc(S(=O)(=O)N2CCN(CC(=O)N3CCNC3=O)CC2)cc1OC`: 2.2%; for `C[C@H]1COC(=O)[C@H](CC(=O)OC(C)(C)C)C/C=C\C[C@@H](CC(=O)N[C@H](CO)Cc2ccccc2)C(=O)N1`: 20.5% (active).
Under `Cc1ccc2[nH]c(=O)c(COC(=O)c3ccccn3)cc2c1` stands -8.69%; under `CCOC(=O)C1CCN(Cc2ccc(-c3ccccc3)cc2)CC1`, -6.76%.
For `COc1ccc(CCNS(=O)(=O)c2ccc(C(=O)NCc3ccco3)cc2)cc1OC`, the activation was 1.67%.
Under `CCCNCc1cc(OCC)c(OCC(=O)Nc2ccccc2)cc1Br` stands -3.11%; under `CSc1ncc(Sc2ccccc2)c(C(=O)O)n1`, 23.2% (active).
Take `COc1ccc(NS(=O)(=O)c2ccc(C)c(C(=O)N(C)Cc3ccc(OC)cc3OC)c2)cc1`: the activation is -3.1%.
Under `C/C(=N\NC(=S)NC(C)C)c1ccc(C(C)(C)C)cc1` stands 8.71%; under `CCCCNC(=O)c1ccccc1NC(=O)c1ccccc1N(C)S(C)(=O)=O`, 21.6% (active).
The same measure for `COC(=O)c1ccc(Oc2nc(NC(C)C)nc(SC)n2)cc1`: 2.31%; for `CC(C)Cn1c(=O)c2ccccc2n2c(CCC(=O)NCc3ccccn3)nnc12`: -4.54%.
For the molecule `O=C(O)c1ccc(COCC(F)(F)F)cc1`, the activation was -0.76%.
Turning to `Cc1cc(C)cc(NC(=O)N2CCC(NC(=O)c3ccc(F)cc3)CC2)c1`, the activation is 18.7% (active).
Take `OCC[C@H]1C[C@H](O)[C@@H](O)[C@]2(CCCCO2)O1`: the activation was 19.8% (active).
In the case of `CC(=O)N1CCN(CCN=CC2=C(O)CC(C)(C)CC2=O)CC1`, the activation is -3.36%.
The same measure for `C[C@H]1CC[C@]2(O[C@@H](CCO)C[C@@H](O)[C@@H]2O)O1`: 5.16%; for `Cc1c(-c2ccccc2)nc(N)c(C#N)c1-c1cccs1`: -5.86%; for `CCn1c(CNC(=O)c2ccco2)nnc1SCC(=O)Nc1cccc(F)c1`: -8.95%.
In the case of `O=C1COc2ccc(C(=O)COC(=O)c3ccccc3Cl)cc2N1`, the activation was -8.98%.
For the molecule `Cc1ccc(NC(=O)N2CCSc3ccccc32)cc1`, the activation was -6.2%.
On to `CSc1ncc(C(=O)NCCCc2ccccc2)c(C)n1`, for which the activation was -2.95%.
Under `Cc1cccc(-c2noc(-c3ccc(F)cc3)n2)c1` stands 18.1% (active).
With `COc1cc(OC)c(NC(=O)C2CCCN2C(=O)OCc2ccccc2)cc1Cl` (stereo unspecified), the activation is 2.68%.
The same measure for `C=CCOC(=O)c1ccccc1C(=O)OCC=C`: 0.16%; for `CC(=O)N1c2ccc(S(=O)(=O)N3CCC(C(=O)NC4CCCCC4C)CC3)cc2CC1C` (stereo unspecified): -5.55%; for `COc1ccc(N2CCN(CCCNC(=O)C3CCN(S(=O)(=O)N4CCOCC4)CC3)CC2)cc1`: -0.18%.
In the case of `Oc1c(C(c2cccs2)N2CCN(c3ccc(F)cc3)CC2)sc2ncnn12` (stereo unspecified), the activation is -5.38%.
The same measure for `CC(=O)NC(CC(=O)Nc1nccs1)c1ccccc1` (stereo unspecified): 3.53%.
As for `CC1(C(=O)NS(=O)(=O)c2ccc(Cl)cc2)CCN1C(=O)CC1CCCC1` (stereo unspecified), the activation is 0.43%.
Under `Cc1ccc(C(=O)OC2=CC(=O)CC(C)(C)C2)cc1` stands 0.4%; under `Cc1nn(Cc2ccccc2)c(C)c1NS(=O)(=O)c1ccccc1`, -9.59%; under `CCCCNC(=O)OC1CC2CC1[C@H]1CCCCN1C2=O` (stereo partly specified), 0.25%.
Under `CC(=O)Nc1ccc(N2C(=O)C3C4C=CC(CC4)C3C2=O)cc1` (stereo unspecified) stands 3.09%; under `O=C(COC(=O)c1ccc(Cl)nc1)NCc1cccs1`, -12.7%.
As to `O=C(O)c1n[nH]nc1-c1ccccc1`, the activation was 3.89%.
On to `CCOC(=O)C1CCCN(C(=O)c2ccc(N(C)C)cc2)CC1` (stereo unspecified), for which the activation was -2.3%.
The same measure for `CCCNC(=O)C1(C)CCN(Cc2ccc(Cl)c(Cl)c2)C1` (stereo unspecified): 0.24%.
Turning to `Cc1ccc(CNC(=O)CCN2C(=O)[C@@H]3Cc4ccccc4CN3C2=O)cc1`, the activation is -3.61%.
The same measure for `CCc1nnc(NS(=O)(=O)c2ccc(NC(=O)c3cccc(OC(F)(F)C(F)F)c3)cc2)s1`: 18.4% (active); for `CC(N)C12CC3CC(CC(O)(C3)C1)C2` (stereo unspecified): -3.44%; for `Cn1ncc2c(NNC(=O)Cc3cccc4ccccc34)ncnc21`: 6.42%.
Take `COc1ccccc1C(=O)NC(=S)Nc1ccc(N2CCOCC2)cc1`: the activation is 4.29%.
The same measure for `CN1CCN(S(=O)(=O)c2ccc(Nc3ccc(F)cc3)nc2)CC1`: 11.7%.
As to `CC(C)(C)n1nnnc1C(c1ccc2ncccc2c1)N1CCSCC1` (stereo unspecified), the activation was -6.68%.
In the case of `O=C(COC(=O)CNC(=O)c1ccccc1F)NCC(F)(F)F`, the activation is 16.4%.
